Reference: publication PMC7775634 (Cell reports, 2020)
Positions count from the first letter of the chain named. Names and notes keep the numbering of the source. Values belong to the molecule of their own block, whether it stands above or below them. Ends that are not written are not given here. * marks the point of attachment. Biotin = O=C1N[C@H]2[C@H](CS[C@H]2CCCCC(=O)*)N1; Rhodamine = not defined here

Experiments:
[1] = system: Cdc15 phosphostate in cells; details: FK506-treated cells; ref Martín-García et al., 2018; cited from earlier work
Imp2 F-BAR domain = assay: In vitro binding assay; parameters: species or system S. pombe; details: biotin-labeled peptide; streptavidin pull down; SDS-PAGE, Coomassie
Outline: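 Biotinylated test peptide (0.10 μM) and purified F-BAR domain (0.05 μM) were mixed with streptavidin resin. Incubation was 1 h at 4°C in 50 mM Tris pH 7.4, 250 mM NaCl, 0.1% NP-40. Resin was washed thoroughly. Bound protein was resolved by SDS-PAGE and stained with Coomassie blue.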

[2] = biological target: T1, Cdc15 F-BAR domain (E30K E152K) (Schizosaccharomyces pombe, UniProt Q09822, E152K/E30K); assay: Isothermal titration calorimetry; type: binding, S. pombe
T1 sequence (Q09822 19-312 E30K/E152K): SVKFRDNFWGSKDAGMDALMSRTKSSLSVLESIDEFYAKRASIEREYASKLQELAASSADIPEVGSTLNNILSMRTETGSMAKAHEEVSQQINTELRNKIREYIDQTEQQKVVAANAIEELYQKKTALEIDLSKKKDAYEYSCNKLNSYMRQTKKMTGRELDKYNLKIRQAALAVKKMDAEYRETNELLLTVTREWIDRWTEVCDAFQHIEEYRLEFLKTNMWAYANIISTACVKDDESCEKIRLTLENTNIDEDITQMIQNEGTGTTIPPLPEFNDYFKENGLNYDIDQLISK

Cdc15 F-BAR domain = assay: Binding between purified Cdc15 F-BAR domain and recombinant CN; parameters: species or system S. pombe
[3] = phosphorylated; ref Bhattacharjee et al., 2020; cited from earlier work
[4] = biological target: T2, GFP-Cdc15 F-BAR domain (residues 19-312) (S. pombe, UniProt Q09822 19-312); assay: recruitment to giant unilamellar vesicles, fluorescence microscopy
T2 sequence (looked up): T1 sequence (Q09822 19-312 E30K/E152K) with K12E, K134E

Molecule: C=CC[C@@H]1/C=C(\C)C[C@H](C)C[C@H](OC)[C@H]2O[C@@](O)(C(=O)C(=O)N3CCCC[C@H]3C(=O)O[C@H](/C(C)=C/[C@@H]3CC[C@@H](O)[C@H](OC)C3)[C@H](C)[C@@H](O)CC1=O)[C@H](C)C[C@@H]2OC [FK506]
Cdc15 phosphostate [1]: Cdc15 phosphostate changes

Molecule: TPTPSARRTIGPRAPKSKTTY [Cdc12 peptide]
Kd [2]: 5 µM

B1: Cdc15 (E30K E152K): Full-length FLAG-Cdc15 (E30K E152K) co-expressed with kinase Pom1 (protein, UniProt Q09822 1-927, looked up, variant E30K E152K)
chain: MEVNGVSQSEAAPYVTKSSVKFRDNFWGSKDAGMDALMSRTKSSLSVLESIDEFYAKRASIEREYASKLQELAASSADIPEVGSTLNNILSMRTETGSMAKAHEEVSQQINTELRNKIREYIDQTEQQKVVAANAIEELYQKKTALEIDLSKKKDAYEYSCNKLNSYMRQTKKMTGRELDKYNLKIRQAALAVKKMDAEYRETNELLLTVTREWIDRWTEVCDAFQHIEEYRLEFLKTNMWAYANIISTACVKDDESCEKIRLTLENTNIDEDITQMIQNEGTGTTIPPLPEFNDYFKENGLNYDIDQLISKAPSYPYSSSRPSASASLASSPTRSAFRPKTSETVSSEVVSSPPTSPLHSPVKPVSNEQVEQVTEVELSIPVPSIQEAESQKPVLTGSSMRRPSVTSPTFEVAARPLTSMDVRSSHNAETEVQAIPAATDISPEVKEGKNSENAITKDNDDIILSSQLQPTATGSRSSRLSFSRHGHGSQTSLGSIKRKSIMERMGRPTSPFMGSSFSNMGSRSTSPTKEGFASNQHATGASVQSDELEDIDPRANVVLNVGPNMLSVGEAPVESTSKEEDKDVPDPIANAMAELSSSMRRRQSTSVDDEAPVSLSKTSSSTRLNGLGYHSRNTSIASDIDGVPKKSTLGAPPAAHTSAQMQRMSNSFASQTKQVFGEQRTENSARESLRHSRSNMSRSPSPMLSRRSSTLRPSFERSASSLSVRQSDVVSPAPSTRARGQSVSGQQRPSSSMSLYGEYNKSQPQLSMQRSVSPNPLGPNRRSSSVLQSQKSTSSNTSNRNNGGYSGSRPSSEMGHRYGSMSGRSMRQVSQRSTSRARSPEPTNRNSVQSKNVDPRATFTAEGEPILGYVIALYDYQAQIPEEISFQKGDTLMVLRTQEDGWWDGEIINVPNSKRGLFPSNFVQTV
modifications: full-length FLAG tag
membrane binding [3]: did not bind membrane

Next, values leading:

interaction with Imp2 F-BAR domain (Imp2 F-BAR domain): did not interact
Molecule: Cdc12 peptide (residues 20–40): Cdc12 (residues 20–40) peptide synthesized with an N-terminal biotin modification, used for binding assays (Biotin-TPTPSARRTIGPRAPKSKTTY)

binding to purified Cdc15 F-BAR domain (Cdc15 F-BAR domain): did not detect binding
Molecule: recombinant CN: Calcineurin produced by co-expressing Ppb1 as a 6xHis fusion (catalytic subunit), Cnb1 (regulatory subunit), and Cam1 (calmodulin)

binding result [4]: binds
Molecule: Rhodamine-TPTPSARRTIGPRAPKSKTTY (reading uncertain) [Rhodamine-Cdc12(aa20-40) peptide]
